Experimental data taken from ChEMBL document CHEMBL1129286, “In vitro and in vivo studies of benzisoquinoline ligands for the brain synaptic vesicle monoamine transporter” (J Med Chem, 1996).

Experiments:
Mus musculus [1] = assay: Competition of compound for the in vivo localization of [11C] Methoxytetrabenazine in mouse Hyphalamus; %ID/g (%injected dose/g); format: functional, organism-based
In short: (§1)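 CD-1 mice anesthetized with diethyl ether, given by tail vein a mixture of [11C]methoxytetrabenazine (100-300 µCi) plus 10 mg/kg test compound in 10% ethanol in saline, then allowed to recover. Controls received radiotracer in saline with no competitor. Killed under ether at 15 min, regional brain radioactivity read as %ID/g; mean ± SD, unpaired Student's t-test versus controls.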

[2] = target: Synaptic vesicular amine transporter (Rattus norvegicus, UniProt Q01827); assay: In vitro inhibition of [3H]- Methoxytetrabenazine binding to rat brain vesicular monoamine transporter 2 (VMAT2)
Sequence of Synaptic vesicular amine transporter (Q01827 whole entry): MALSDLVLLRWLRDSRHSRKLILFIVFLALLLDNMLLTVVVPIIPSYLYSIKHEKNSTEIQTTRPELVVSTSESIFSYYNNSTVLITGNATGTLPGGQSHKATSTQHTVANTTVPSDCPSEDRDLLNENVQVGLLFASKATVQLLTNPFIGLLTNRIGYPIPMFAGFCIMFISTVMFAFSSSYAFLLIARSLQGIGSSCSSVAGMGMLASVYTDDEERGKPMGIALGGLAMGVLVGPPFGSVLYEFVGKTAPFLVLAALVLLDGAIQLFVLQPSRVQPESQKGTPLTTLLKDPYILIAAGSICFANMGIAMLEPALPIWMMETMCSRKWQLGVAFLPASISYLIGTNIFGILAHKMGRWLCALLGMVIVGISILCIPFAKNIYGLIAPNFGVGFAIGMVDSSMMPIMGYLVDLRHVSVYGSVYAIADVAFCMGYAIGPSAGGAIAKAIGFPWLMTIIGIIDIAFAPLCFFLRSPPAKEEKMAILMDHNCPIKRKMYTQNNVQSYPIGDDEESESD
In short: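 Autoradiographic competition on rat brain coronal sections (20, caudate-putamen level) on slides. Sections prewashed at 25 °C in sucrose buffer (300 mM sucrose, 50 mM Tris, 1 mM EDTA, pH 8.0), then incubated 3 h with 10 nM [3H]methoxytetrabenazine and test drug from 1 nM. Washed 3 × 3 min, dipped in 4 °C water, air-dried, film-exposed 2 weeks.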

Mus musculus [3] = assay: Competition of compound for the in vivo localization of [11C] Methoxytetrabenazine in mouse Striatum; %ID/g (%injected dose/g); format: functional, organism-based; in short: as §1

SMILES	Ki [2] [nM]	ID/g (Mus musculus [1]) [%]	ID/g (Mus musculus [3]) [%]
COc1cc2c(cc1OC)[C@H]1C[C@@](O)(C(C)C)[C@H](CC(C)C)CN1CC2	136	3.06	6.21
COc1cc2c(cc1OC)[C@H]1C[C@@](O)(CC(C)C)[C@H](CC(C)C)CN1CC2	33	2.93	5.33
COc1cc2c(cc1OC)[C@H]1CC(=O)[C@H](CC(C)C)CN1CC2	–	1.71	2.26
CCC[C@]1(O)C[C@@H]2c3cc(OC)c(OC)cc3CCN2C[C@H]1CC(C)C	84	1.96	4.26

Further lines, with some results ahead:

Ki [2] [nM]	SMILES	ID/g (Mus musculus [1]) [%]	ID/g (Mus musculus [3]) [%]
42	CC[C@]1(O)C[C@@H]2c3cc(OC)c(OC)cc3CCN2C[C@H]1CC(C)C	2	3.24
2.6	COc1cc2c(cc1OC)[C@H]1C[C@@](C)(O)[C@H](CC(C)C)CN1CC2	1.96	2.09
12	COc1cc2c(cc1OC)[C@H]1C[C@](C)(O)[C@H](CC(C)C)CN1CC2	1.79	2.35
